Assay results published in ChEMBL document CHEMBL1138520, “Molecular and conformational determinants of pituitary adenylate cyclase-activating polypeptide (PACAP) for activation of the PAC1 receptor” (J Med Chem, 2009).
Where a SMILES comes first, the peptide text is derived from it. [ ]: non-standard residue; d: D form. Aib = CC(C)(N)C(=O)O

Columns and labels:
[1] = target: T1, Pituitary adenylate cyclase-activating polypeptide type I receptor (Homo sapiens, UniProt P41586); assay: Displacement of [125I]Ac-PACAP27 from human recombinant PAC1 receptor expressed in CHO cells by gamma- counter; assay type: cell-based
Target sequence in this assay (P41586 whole entry): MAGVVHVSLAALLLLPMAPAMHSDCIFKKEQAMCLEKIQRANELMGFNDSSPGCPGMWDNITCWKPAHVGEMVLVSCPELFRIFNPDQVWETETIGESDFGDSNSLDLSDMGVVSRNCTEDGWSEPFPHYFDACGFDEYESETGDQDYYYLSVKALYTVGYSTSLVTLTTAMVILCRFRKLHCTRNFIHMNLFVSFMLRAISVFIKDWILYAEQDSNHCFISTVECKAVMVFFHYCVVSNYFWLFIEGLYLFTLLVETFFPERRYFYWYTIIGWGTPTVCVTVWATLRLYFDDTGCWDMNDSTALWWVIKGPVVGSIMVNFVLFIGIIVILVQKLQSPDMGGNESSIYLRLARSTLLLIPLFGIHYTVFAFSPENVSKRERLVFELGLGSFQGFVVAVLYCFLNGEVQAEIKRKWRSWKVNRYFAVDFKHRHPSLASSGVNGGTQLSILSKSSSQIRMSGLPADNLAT

[2] = target: T1, Pituitary adenylate cyclase-activating polypeptide type I receptor; assay: Agonist activity at human recombinant PAC1 receptor expressed in CHO cells assessed as PACAP38-induced calcium mobilization by FLIPR assay; assay type: functional, cell-based
In short: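 CHO cells stably expressing recombinant human PAC1, plated 24 h before assay, loaded with fluo-4 AM for 60 min at 37 °C in the dark, then rinsed into HBSS for 15 min at 37 °C. EC50 and efficacy came from nonlinear regression; 4-10 independent assays in duplicate.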
Target sequence in this assay (P41586 whole entry): as above

[3] = target: T1, Pituitary adenylate cyclase-activating polypeptide type I receptor; assay: Agonist activity at human recombinant PAC1 receptor expressed in CHO cells assessed as PACAP38-induced calcium mobilization by FLIPR assay relative to PACAP38; assay type: functional, cell-based
In short: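 CHO cells stably expressing recombinant human PAC1, plated 24 h before assay, loaded with fluo-4 AM for 60 min at 37 °C in the dark, then rinsed into HBSS for 15 min at 37 °C. Peptide was added 18 s into a 150 s read (ex 480/em 525 nm), at final concentrations of 1 × 10-12 to 1 × 10^-5 M. Response was normalised to 1 × 10^-5 M PACAP38 on each plate. EC50 and efficacy came from nonlinear regression; 4-10 independent assays in duplicate.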
Target sequence in this assay (P41586 21-468 limits assumed): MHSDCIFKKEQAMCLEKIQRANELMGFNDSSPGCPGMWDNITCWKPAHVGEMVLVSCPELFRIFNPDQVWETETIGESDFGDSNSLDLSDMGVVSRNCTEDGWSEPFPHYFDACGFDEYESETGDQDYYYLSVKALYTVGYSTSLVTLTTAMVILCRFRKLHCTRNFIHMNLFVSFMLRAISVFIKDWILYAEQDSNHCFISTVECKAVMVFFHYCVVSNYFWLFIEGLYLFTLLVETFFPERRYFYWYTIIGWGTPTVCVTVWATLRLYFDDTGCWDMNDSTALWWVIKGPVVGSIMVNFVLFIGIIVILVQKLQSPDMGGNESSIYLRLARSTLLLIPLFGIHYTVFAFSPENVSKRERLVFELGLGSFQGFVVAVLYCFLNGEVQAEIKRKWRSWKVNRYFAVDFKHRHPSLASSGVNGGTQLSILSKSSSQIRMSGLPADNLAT

Compound	IC50 [1]	EC50 [2]	Emax [3]
CC[C@H](C)[C@H](NC(=O)CNC(=O)[C@H](CCC(=O)O)NC(=O)[C@H](CO)NC(=O)[C@@H](N)Cc1cnc[nH]1)C(=O)N[C@@H](Cc1ccccc1)C(=O)N[C@H](C(=O)N[C@@H](CC(=O)O)C(=O)N[C@@H](CO)C(=O)N[C@@H](Cc1ccc(O)cc1)C(=O)N[C@@H](CO)C(=O)N[C@@H](CCCNC(=N)N)C(=O)N[C@@H](Cc1ccc(O)cc1)C(=O)N[C@@H](CCCNC(=N)N)C(=O)N[C@@H](CCCCN)C(=O)N[C@@H](CCC(N)=O)C(=O)N[C@@H](CCSC)C(=O)N[C@@H](C)C(=O)N[C@H](C(=O)N[C@@H](CCCCN)C(=O)N[C@@H](CCCCN)C(=O)N[C@@H](Cc1ccc(O)cc1)C(=O)N[C@@H](CC(C)C)C(=O)N[C@@H](C)C(=O)N[C@@H](C)C(=O)N[C@H](C(=O)N[C@@H](CC(C)C)C(N)=O)C(C)C)C(C)C)[C@@H](C)O	10.6 nM	20.6 nM	90.5%
CC[C@H](C)[C@H](NC(=O)CNC(=O)[C@H](CC(=O)O)N(C)C(=O)[C@H](CO)NC(=O)[C@@H](N)Cc1cnc[nH]1)C(=O)N[C@@H](Cc1ccccc1)C(=O)N[C@H](C(=O)N[C@@H](CC(=O)O)C(=O)N[C@@H](CO)C(=O)N[C@@H](Cc1ccc(O)cc1)C(=O)N[C@@H](CO)C(=O)N[C@@H](CCCNC(=N)N)C(=O)N[C@@H](Cc1ccc(O)cc1)C(=O)N[C@@H](CCCNC(=N)N)C(=O)N[C@@H](CCCCN)C(=O)N[C@@H](CCC(N)=O)C(=O)N[C@@H](CCSC)C(=O)N[C@@H](C)C(=O)N[C@H](C(=O)N[C@@H](CCCCN)C(=O)N[C@@H](CCCCN)C(=O)N[C@@H](Cc1ccc(O)cc1)C(=O)N[C@@H](CC(C)C)C(=O)N[C@@H](C)C(=O)N[C@@H](C)C(=O)N[C@H](C(=O)N[C@@H](CC(C)C)C(N)=O)C(C)C)C(C)C)[C@@H](C)O	25.2 nM	418 nM	89.2%
CC[C@H](C)[C@H](NC(=O)CNC(=O)[C@H](CC(=O)O)NC(=O)[C@H](C)NC(=O)[C@@H](N)Cc1cnc[nH]1)C(=O)N[C@@H](Cc1ccccc1)C(=O)N[C@H](C(=O)N[C@@H](CC(=O)O)C(=O)N[C@@H](CO)C(=O)N[C@@H](Cc1ccc(O)cc1)C(=O)N[C@@H](CO)C(=O)N[C@@H](CCCNC(=N)N)C(=O)N[C@@H](Cc1ccc(O)cc1)C(=O)N[C@@H](CCCNC(=N)N)C(=O)N[C@@H](CCCCN)C(=O)N[C@@H](CCC(N)=O)C(=O)N[C@@H](CCSC)C(=O)N[C@@H](C)C(=O)N[C@H](C(=O)N[C@@H](CCCCN)C(=O)N[C@@H](CCCCN)C(=O)N[C@@H](Cc1ccc(O)cc1)C(=O)N[C@@H](CC(C)C)C(=O)N[C@@H](C)C(=O)N[C@@H](C)C(=O)N[C@H](C(=O)N[C@@H](CC(C)C)C(N)=O)C(C)C)C(C)C)[C@@H](C)O	5.1 nM	6.8 nM	98.1%
CC[C@H](C)[C@H](NC(=O)CNC(=O)[C@H](CC(=O)O)NC(=O)[C@H](CO)NC(=O)[C@@H](N)Cc1cnc[nH]1)C(=O)N[C@@H](Cc1ccc(-c2ccccc2)cc1)C(=O)N[C@H](C(=O)N[C@@H](CC(=O)O)C(=O)N[C@@H](CO)C(=O)N[C@@H](Cc1ccc(O)cc1)C(=O)N[C@@H](CO)C(=O)N[C@@H](CCCNC(=N)N)C(=O)N[C@@H](Cc1ccc(O)cc1)C(=O)N[C@@H](CCCNC(=N)N)C(=O)N[C@@H](CCCCN)C(=O)N[C@@H](CCC(N)=O)C(=O)N[C@@H](CCSC)C(=O)N[C@@H](C)C(=O)N[C@H](C(=O)N[C@@H](CCCCN)C(=O)N[C@@H](CCCCN)C(=O)N[C@@H](Cc1ccc(O)cc1)C(=O)N[C@@H](CC(C)C)C(=O)N[C@@H](C)C(=O)N[C@@H](C)C(=O)N[C@H](C(=O)N[C@@H](CC(C)C)C(N)=O)C(C)C)C(C)C)[C@@H](C)O	4.5 nM	1 nM	104%

Further compounds by falling IC50 [1], results first:

IC50 [1]	EC50 [2]	Emax [3]	Compound
9.1 nM	20.8 nM	105%	CC[C@H](C)[C@H](NC(=O)[C@H](C)NC(=O)[C@H](CC(=O)O)NC(=O)[C@H](CO)NC(=O)[C@@H](N)Cc1cnc[nH]1)C(=O)N[C@@H](Cc1ccccc1)C(=O)N[C@H](C(=O)N[C@@H](CC(=O)O)C(=O)N[C@@H](CO)C(=O)N[C@@H](Cc1ccc(O)cc1)C(=O)N[C@@H](CO)C(=O)N[C@@H](CCCNC(=N)N)C(=O)N[C@@H](Cc1ccc(O)cc1)C(=O)N[C@@H](CCCNC(=N)N)C(=O)N[C@@H](CCCCN)C(=O)N[C@@H](CCC(N)=O)C(=O)N[C@@H](CCSC)C(=O)N[C@@H](C)C(=O)N[C@H](C(=O)N[C@@H](CCCCN)C(=O)N[C@@H](CCCCN)C(=O)N[C@@H](Cc1ccc(O)cc1)C(=O)N[C@@H](CC(C)C)C(=O)N[C@@H](C)C(=O)N[C@@H](C)C(=O)N[C@H](C(=O)N[C@@H](CC(C)C)C(N)=O)C(C)C)C(C)C)[C@@H](C)O
8.2 nM	9.7 nM	96.3%	CC[C@H](C)[C@H](NC(=O)CNC(=O)[C@H](CC(=O)O)NC(=O)[C@H](CO)NC(=O)[C@H](Cc1cnc[nH]1)NC(C)=O)C(=O)N[C@@H](Cc1ccccc1)C(=O)N[C@H](C(=O)N[C@@H](CC(=O)O)C(=O)N[C@@H](CO)C(=O)N[C@@H](Cc1ccc(O)cc1)C(=O)N[C@@H](CO)C(=O)N[C@@H](CCCNC(=N)N)C(=O)N[C@@H](Cc1ccc(O)cc1)C(=O)N[C@@H](CCCNC(=N)N)C(=O)N[C@@H](CCCCN)C(=O)N[C@@H](CCC(N)=O)C(=O)N[C@@H](CCSC)C(=O)N[C@@H](C)C(=O)N[C@H](C(=O)N[C@@H](CCCCN)C(=O)N[C@@H](CCCCN)C(=O)N[C@@H](Cc1ccc(O)cc1)C(=O)N[C@@H](CC(C)C)C(=O)N[C@@H](C)C(=O)N[C@@H](C)C(=O)N[C@H](C(=O)N[C@@H](CC(C)C)C(N)=O)C(C)C)C(C)C)[C@@H](C)O
7.9 nM	7.7 nM	108%	CC[C@H](C)[C@H](NC(=O)CNC(=O)[C@H](CC(=O)O)NC(=O)[C@H](CO)NC(=O)[C@@H](N)Cc1cnc[nH]1)C(=O)N[C@@H](Cc1ccc(O)cc1)C(=O)N[C@H](C(=O)N[C@@H](CC(=O)O)C(=O)N[C@@H](CO)C(=O)N[C@@H](Cc1ccc(O)cc1)C(=O)N[C@@H](CO)C(=O)N[C@@H](CCCNC(=N)N)C(=O)N[C@@H](Cc1ccc(O)cc1)C(=O)N[C@@H](CCCNC(=N)N)C(=O)N[C@@H](CCCCN)C(=O)N[C@@H](CCC(N)=O)C(=O)N[C@@H](CCSC)C(=O)N[C@@H](C)C(=O)N[C@H](C(=O)N[C@@H](CCCCN)C(=O)N[C@@H](CCCCN)C(=O)N[C@@H](Cc1ccc(O)cc1)C(=O)N[C@@H](CC(C)C)C(=O)N[C@@H](C)C(=O)N[C@@H](C)C(=O)N[C@H](C(=O)N[C@@H](CC(C)C)C(N)=O)C(C)C)C(C)C)[C@@H](C)O
7.2 nM	7.6 nM	98.6%	CC[C@H](C)[C@H](NC(=O)CNC(=O)[C@@H](CC(=O)O)NC(=O)[C@H](CO)NC(=O)[C@@H](N)Cc1cnc[nH]1)C(=O)N[C@@H](Cc1ccccc1)C(=O)N[C@H](C(=O)N[C@@H](CC(=O)O)C(=O)N[C@@H](CO)C(=O)N[C@@H](Cc1ccc(O)cc1)C(=O)N[C@@H](CO)C(=O)N[C@@H](CCCNC(=N)N)C(=O)N[C@@H](Cc1ccc(O)cc1)C(=O)N[C@@H](CCCNC(=N)N)C(=O)N[C@@H](CCCCN)C(=O)N[C@@H](CCC(N)=O)C(=O)N[C@@H](CCSC)C(=O)N[C@@H](C)C(=O)N[C@H](C(=O)N[C@@H](CCCCN)C(=O)N[C@@H](CCCCN)C(=O)N[C@@H](Cc1ccc(O)cc1)C(=O)N[C@@H](CC(C)C)C(=O)N[C@@H](C)C(=O)N[C@@H](C)C(=O)N[C@H](C(=O)N[C@@H](CC(C)C)C(=O)NCC(=O)N[C@@H](CCCCN)C(=O)N[C@@H](CCCNC(=N)N)C(=O)N[C@@H](Cc1ccc(O)cc1)C(=O)N[C@@H](CCCCN)C(=O)N[C@@H](CCC(N)=O)C(=O)N[C@@H](CCCNC(=N)N)C(=O)N[C@H](C(=O)N[C@@H](CCCCN)C(=O)N[C@@H](CC(N)=O)C(=O)N[C@@H](CCCCN)C(N)=O)C(C)C)C(C)C)C(C)C)[C@@H](C)O
7.2 nM	4.3 nM	94.8%	CC[C@H](C)[C@H](NC(=O)CNC(=O)[C@H](CC(=O)O)NC(=O)C(C)(C)NC(=O)[C@@H](N)Cc1cnc[nH]1)C(=O)N[C@@H](Cc1ccccc1)C(=O)N[C@H](C(=O)N[C@@H](CC(=O)O)C(=O)N[C@@H](CO)C(=O)N[C@@H](Cc1ccc(O)cc1)C(=O)N[C@@H](CO)C(=O)N[C@@H](CCCNC(=N)N)C(=O)N[C@@H](Cc1ccc(O)cc1)C(=O)N[C@@H](CCCNC(=N)N)C(=O)N[C@@H](CCCCN)C(=O)N[C@@H](CCC(N)=O)C(=O)N[C@@H](CCSC)C(=O)N[C@@H](C)C(=O)N[C@H](C(=O)N[C@@H](CCCCN)C(=O)N[C@@H](CCCCN)C(=O)N[C@@H](Cc1ccc(O)cc1)C(=O)N[C@@H](CC(C)C)C(=O)N[C@@H](C)C(=O)N[C@@H](C)C(=O)N[C@H](C(=O)N[C@@H](CC(C)C)C(=O)NCC(=O)N[C@@H](CCCCN)C(=O)N[C@@H](CCCNC(=N)N)C(=O)N[C@@H](Cc1ccc(O)cc1)C(=O)N[C@@H](CCCCN)C(=O)N[C@@H](CCC(N)=O)C(=O)N[C@@H](CCCNC(=N)N)C(=O)N[C@H](C(=O)N[C@@H](CCCCN)C(=O)N[C@@H](CC(N)=O)C(=O)N[C@@H](CCCCN)C(N)=O)C(C)C)C(C)C)C(C)C)[C@@H](C)O (H-H[Aib]DGIFTDSYSRYRKQMAVKKYLAAVLGKRYKQRVKNK-NH2)
